In the M2OR odorant receptor database:

Tests used:
Conditions in all cases: stereoisomer not certain
OR10G2 (Homo sapiens) = molecular target: T1, OR10G2 (Homo sapiens) (UniProt Q8NGC3)
T1 sequence (whole entry): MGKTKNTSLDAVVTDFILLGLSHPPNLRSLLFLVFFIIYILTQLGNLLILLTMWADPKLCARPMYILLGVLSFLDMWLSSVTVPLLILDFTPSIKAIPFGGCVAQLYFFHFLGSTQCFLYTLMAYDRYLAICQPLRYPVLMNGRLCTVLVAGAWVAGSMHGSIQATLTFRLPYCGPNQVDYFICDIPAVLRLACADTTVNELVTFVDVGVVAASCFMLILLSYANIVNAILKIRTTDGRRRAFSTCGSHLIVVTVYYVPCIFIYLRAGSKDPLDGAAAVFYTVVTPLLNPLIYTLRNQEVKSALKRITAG
In short: (§1)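 Each receptor–molecule pair is labelled responsive or non-responsive (inactive) according to whether the original authors judged the measured signal statistically different from baseline. The data were taken from the main text and supplementary material of published papers and checked for typos and inconsistencies. Assay methods differed by source, with transient luciferase assays in mammalian cell lines being common.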

OR10G3 (Homo sapiens) = molecular target: T2, OR10G3 (Homo sapiens) (UniProt Q8NGC4)
T2 sequence (whole entry): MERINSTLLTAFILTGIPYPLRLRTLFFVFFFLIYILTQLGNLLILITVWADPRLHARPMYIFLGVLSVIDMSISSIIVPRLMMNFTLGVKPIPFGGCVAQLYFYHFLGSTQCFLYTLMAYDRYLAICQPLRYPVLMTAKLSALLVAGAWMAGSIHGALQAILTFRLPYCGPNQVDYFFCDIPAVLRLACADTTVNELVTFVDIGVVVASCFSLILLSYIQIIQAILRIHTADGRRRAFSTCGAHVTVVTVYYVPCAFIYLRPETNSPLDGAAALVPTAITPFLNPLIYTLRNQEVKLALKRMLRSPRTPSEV
In short: as §1

OR10G4 (Homo sapiens) = molecular target: T3, OR10G4 (Homo sapiens) (UniProt Q8NGN3)
T3 sequence (whole entry): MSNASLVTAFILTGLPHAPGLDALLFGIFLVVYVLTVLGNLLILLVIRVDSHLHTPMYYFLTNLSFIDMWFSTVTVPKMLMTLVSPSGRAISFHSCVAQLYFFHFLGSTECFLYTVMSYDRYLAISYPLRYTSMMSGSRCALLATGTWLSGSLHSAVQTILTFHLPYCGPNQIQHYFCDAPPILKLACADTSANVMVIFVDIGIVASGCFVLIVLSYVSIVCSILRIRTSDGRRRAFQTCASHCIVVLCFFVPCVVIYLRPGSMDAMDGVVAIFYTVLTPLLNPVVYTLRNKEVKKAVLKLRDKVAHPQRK
In short: as §1

OR10G6 (Homo sapiens) = molecular target: T4, OR10G6 (Homo sapiens) (UniProt Q8NH81)
T4 sequence (whole entry): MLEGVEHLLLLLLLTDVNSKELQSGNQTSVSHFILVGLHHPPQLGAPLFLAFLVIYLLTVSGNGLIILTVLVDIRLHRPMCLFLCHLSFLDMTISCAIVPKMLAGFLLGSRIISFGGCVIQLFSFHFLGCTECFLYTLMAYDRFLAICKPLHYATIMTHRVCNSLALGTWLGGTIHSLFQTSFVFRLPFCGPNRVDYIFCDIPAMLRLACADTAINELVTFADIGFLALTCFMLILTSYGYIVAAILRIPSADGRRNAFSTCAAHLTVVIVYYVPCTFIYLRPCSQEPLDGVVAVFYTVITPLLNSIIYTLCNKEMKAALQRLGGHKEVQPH
In short: as §1

OR10G7 (Homo sapiens) = molecular target: T5, OR10G7 (Homo sapiens) (UniProt Q8NGN6)
T5 sequence (whole entry): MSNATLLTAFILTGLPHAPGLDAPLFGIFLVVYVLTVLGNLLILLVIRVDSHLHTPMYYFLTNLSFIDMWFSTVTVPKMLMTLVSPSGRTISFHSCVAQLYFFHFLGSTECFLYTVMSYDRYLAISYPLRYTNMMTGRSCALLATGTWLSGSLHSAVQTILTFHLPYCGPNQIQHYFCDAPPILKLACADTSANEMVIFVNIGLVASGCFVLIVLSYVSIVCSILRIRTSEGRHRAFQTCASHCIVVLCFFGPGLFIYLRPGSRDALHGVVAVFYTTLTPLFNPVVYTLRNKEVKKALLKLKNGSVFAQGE
In short: as §1

OR10G8 (Homo sapiens) = molecular target: T6, OR10G8 (Homo sapiens) (UniProt Q8NGN5)
T6 sequence (whole entry): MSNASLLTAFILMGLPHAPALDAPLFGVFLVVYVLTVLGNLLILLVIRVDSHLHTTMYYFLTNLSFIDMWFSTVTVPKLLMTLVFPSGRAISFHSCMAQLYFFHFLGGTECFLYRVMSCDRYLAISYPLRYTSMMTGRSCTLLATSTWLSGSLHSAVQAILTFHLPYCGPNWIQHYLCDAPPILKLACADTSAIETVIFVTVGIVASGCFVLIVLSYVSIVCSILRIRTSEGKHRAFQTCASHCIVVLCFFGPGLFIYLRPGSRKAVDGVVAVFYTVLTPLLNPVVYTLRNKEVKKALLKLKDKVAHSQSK
In short: as §1

OR10G9 (Homo sapiens) = molecular target: T7, OR10G9 (Homo sapiens) (UniProt Q8NGN4)
T7 sequence (whole entry): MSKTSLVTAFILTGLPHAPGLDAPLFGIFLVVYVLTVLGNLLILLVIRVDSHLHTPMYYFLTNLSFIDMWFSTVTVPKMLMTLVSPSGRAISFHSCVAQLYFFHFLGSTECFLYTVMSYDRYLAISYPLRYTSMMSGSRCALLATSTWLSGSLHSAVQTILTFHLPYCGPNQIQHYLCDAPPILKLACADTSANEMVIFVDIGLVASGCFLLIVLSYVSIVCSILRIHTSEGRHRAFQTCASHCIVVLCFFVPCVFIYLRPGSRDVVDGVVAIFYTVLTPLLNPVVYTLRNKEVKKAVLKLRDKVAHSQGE
In short: as §1

OR10H1 (Homo sapiens) = molecular target: T8, OR10H1 (Homo sapiens) (UniProt Q9Y4A9)
T8 sequence (whole entry): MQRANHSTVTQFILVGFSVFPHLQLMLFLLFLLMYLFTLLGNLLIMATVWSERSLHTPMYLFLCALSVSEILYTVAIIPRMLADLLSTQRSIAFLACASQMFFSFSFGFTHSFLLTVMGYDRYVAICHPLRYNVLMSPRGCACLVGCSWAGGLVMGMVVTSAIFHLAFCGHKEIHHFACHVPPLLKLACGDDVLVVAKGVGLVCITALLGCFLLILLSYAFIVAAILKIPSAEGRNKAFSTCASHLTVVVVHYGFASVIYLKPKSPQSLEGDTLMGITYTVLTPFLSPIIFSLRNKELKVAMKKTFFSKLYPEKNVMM
In short: as §1

OR10H2 (Homo sapiens) = molecular target: T9, OR10H2 (Homo sapiens) (UniProt O60403)
T9 sequence (whole entry): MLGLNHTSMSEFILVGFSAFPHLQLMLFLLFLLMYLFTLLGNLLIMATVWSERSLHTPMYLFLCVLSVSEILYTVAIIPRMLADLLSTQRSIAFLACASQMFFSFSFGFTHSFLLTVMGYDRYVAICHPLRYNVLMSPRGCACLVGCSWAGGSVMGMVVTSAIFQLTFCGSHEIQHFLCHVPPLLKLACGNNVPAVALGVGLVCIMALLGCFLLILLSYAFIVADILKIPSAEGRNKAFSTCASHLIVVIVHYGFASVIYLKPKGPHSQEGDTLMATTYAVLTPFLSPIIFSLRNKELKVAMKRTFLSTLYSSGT
In short: as §1

Measured: odorant receptor agonist call;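 also: active if original authors judged signal statistically different from baseline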

CCC1OC(=O)C(O)=C1C (centres undefined)
inactive: all assays above
